Measured values: ChEMBL document CHEMBL1128719, “The synthesis, structure-activity, and structure-side effect relationships of a series of 8-alkoxy- and 5-amino-8-alkoxyquinolone antibacterial agents” (J Med Chem, 1995)
Converted amounts (≈) assume the structure as drawn.

Legend:
[1] = tested on: Escherichia coli; test: In vitro antibacterial activity was tested for Escherichia coli H560; assay type: functional
Summary of the method: (§1)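 Microtitration (microdilution) MIC determination in μg/mL against a panel of Gram-positive, Gram-negative and anaerobic organisms. Values come from duplicate or triplicate experiments and are stated accurate to ±50%.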

[2] = tested on: Escherichia coli; test: In vitro antibacterial activity was tested for Escherichia coli Vogel; assay type: functional; summary of the method: as §1
[3] = tested on: Enterobacter cloacae; test: In vitro antibacterial activity was tested for Enterobacter cloacae HA2646; assay type: functional
[4] = tested on: Klebsiella pneumoniae; test: In vitro antibacterial activity was tested for Klebsiella pneumoniae MGH-2; assay type: functional; summary of the method: as §1
[5] = tested on: Providencia rettgeri; test: In vitro antibacterial activity was tested for Providencia rettgeri H1771; assay type: functional; summary of the method: as §1
[6] = tested on: Pseudomonas aeruginosa; test: In vitro antibacterial activity was tested for Pseudomonas aeruginosa UI-18; assay type: functional; summary of the method: as §1
[7] = tested on: Staphylococcus aureus; test: In vitro antibacterial activity was tested for Staphylococcus aureus H228; assay type: functional; summary of the method: as §1
[8] = tested on: Staphylococcus aureus; test: In vitro antibacterial activity was tested for Staphylococcus aureus UC-76; assay type: functional; summary of the method: as §1
[9] = tested on: V79; test: Clonogenic cytotoxicity against Chinese hamster V-79 cells; assay type: functional, cell-based; conditions: Cricetulus griseus
Summary of the method: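 Chinese hamster V-79 cells grown overnight, then exposed to drug 3 h at 37 °C; drug medium replaced with fresh medium, cells incubated 5 days and scored for colony formation. IC50 (μg/mL) taken as concentration inhibiting colony formation by 50% versus control.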

[10] = tested on: Streptococcus pneumoniae; test: In vitro antibacterial activity was tested for Streptococcus pneumoniae SV-1; assay type: functional; summary of the method: as §1
[11] = tested on: Streptococcus pyogenes; test: In vitro antibacterial activity was tested for Streptococcus pyogenes C203; assay type: functional; summary of the method: as §1
[12] = tested on: Enterococcus faecalis; test: In vitro antibacterial activity was tested for Streptococcus faecalis MGH-2; assay type: functional; summary of the method: as §1
[13] = tested on: Bacteroides fragilis; test: In vitro antibacterial activity against Bacteroides fragilis BFA; assay type: functional; summary of the method: as §1
[14] = tested on: Clostridioides difficile; test: In vitro antibacterial activity was tested for Clostridium diff CD1-1; assay type: functional
[15] = tested on: Clostridium perfringens; test: In vitro antibacterial activity against Clostridium perfringens CP 3-1; assay type: functional
[16] = tested on: Peptoniphilus asaccharolyticus; test: In vitro antibacterial activity was tested for Pepto asac PA 3-1; assay type: functional; summary of the method: as §1
[17] = tested on: Cutibacterium acnes; test: In vitro antibacterial activity was tested for Propion acnes PA5-1; assay type: functional; summary of the method: as §1

For NCC1CCCN(c2cc3c(cc2F)c(=O)c(C(=O)O)cn3C2CC2)C1 (stereo not drawn), the MIC [1] was 0.4 µg/mL (≈ 1.11 µM), the MIC [2] was 0.4 µg/mL (≈ 1.11 µM) and the MIC [3] was 0.4 µg/mL (≈ 1.11 µM). For the same molecule, the MIC [4] was 0.8 µg/mL (≈ 2.23 µM), the MIC [5] was 1.6 µg/mL (≈ 4.45 µM) and the MIC [6] was 3.1 µg/mL (≈ 8.63 µM). For the same molecule, the MIC [7] was 0.8 µg/mL (≈ 2.23 µM), the MIC [8] was 0.1 µg/mL (≈ 0.278 µM) and the IC50 [9] was 220 µg/mL (≈ 612 µM). For the same molecule, the MIC [10] was 0.1 µg/mL (≈ 0.278 µM), the MIC [11] was 0.05 µg/mL (≈ 0.139 µM) and the MIC [12] was 0.2 µg/mL (≈ 0.556 µM).
COc1c(N2CCNC(C)C2)c(F)cc2c(=O)c(C(=O)O)cn(C3CC3)c12 (stereo not drawn) [GATIFLOXACIN] showed an MIC [13] of 0.4 µg/mL (≈ 1.07 µM), an MIC [14] of 1.6 µg/mL (≈ 4.26 µM) and an MIC [15] of 0.4 µg/mL (≈ 1.07 µM). The MIC [1] was 0.05 µg/mL (≈ 0.133 µM), the MIC [2] was 0.05 µg/mL (≈ 0.133 µM) and the MIC [3] was 0.05 µg/mL (≈ 0.133 µM). It also gave an MIC [4] of 0.1 µg/mL (≈ 0.266 µM), an MIC [16] of 0.8 µg/mL (≈ 2.13 µM) and an MIC [5] of 0.2 µg/mL (≈ 0.533 µM). The MIC [6] was 0.8 µg/mL (≈ 2.13 µM), the MIC [7] was 0.2 µg/mL (≈ 0.533 µM) and the MIC [8] was 0.05 µg/mL (≈ 0.133 µM). It also gave an IC50 [9] of 85 µg/mL (≈ 226 µM), an MIC [10] of 0.1 µg/mL (≈ 0.266 µM) and an MIC [11] of 0.1 µg/mL (≈ 0.266 µM). For the same molecule, the MIC [12] was 0.2 µg/mL (≈ 0.533 µM) and the MIC [17] was 0.4 µg/mL (≈ 1.07 µM).
Work on NCC1CCCN(c2c(F)cc3c(=O)c(C(=O)O)cn(C4CC4)c3c2F)C1 (stereo not drawn) yielded an MIC [13] of 1.6 µg/mL (≈ 4.24 µM), an MIC [14] of 0.8 µg/mL (≈ 2.12 µM) and an MIC [15] of 0.2 µg/mL (≈ 0.53 µM). It also gave an MIC [1] of 0.05 µg/mL (≈ 0.132 µM), an MIC [2] of 0.05 µg/mL (≈ 0.132 µM) and an MIC [3] of 0.05 µg/mL (≈ 0.132 µM). For the same molecule, the MIC [4] was 0.2 µg/mL (≈ 0.53 µM), the MIC [16] was 0.4 µg/mL (≈ 1.06 µM) and the MIC [5] was 0.2 µg/mL (≈ 0.53 µM). It also gave an MIC [6] of 0.4 µg/mL (≈ 1.06 µM), an MIC [7] of 0.1 µg/mL (≈ 0.265 µM) and an MIC [8] of 0.2 µg/mL (≈ 0.53 µM). It also gave an IC50 [9] of 43 µg/mL (≈ 114 µM), an MIC [10] of 0.013 µg/mL (≈ 0.0344 µM) and an MIC [11] of 0.013 µg/mL (≈ 0.0344 µM). For the same molecule, the MIC [12] was 0.05 µg/mL (≈ 0.132 µM) and the MIC [17] was 0.8 µg/mL (≈ 2.12 µM).
In the case of NCC1CCCN(c2c(F)cc3c(=O)c(C(=O)O)cn(C4CC4)c3c2Cl)C1 (stereo not drawn), the MIC [1] was 0.05 µg/mL (≈ 0.127 µM), the MIC [2] was 0.1 µg/mL (≈ 0.254 µM) and the MIC [3] was 0.2 µg/mL (≈ 0.508 µM). It also gave an MIC [4] of 0.2 µg/mL (≈ 0.508 µM), an MIC [5] of 0.2 µg/mL (≈ 0.508 µM) and an MIC [6] of 1.6 µg/mL (≈ 4.06 µM). The MIC [7] was 0.025 µg/mL (≈ 0.0635 µM), the MIC [8] was 0.003 µg/mL (≈ 0.00762 µM) and the IC50 [9] was 17 µg/mL (≈ 43.2 µM). It also gave an MIC [10] of 0.003 µg/mL (≈ 0.00762 µM), an MIC [11] of 0.003 µg/mL (≈ 0.00762 µM) and an MIC [12] of 0.05 µg/mL (≈ 0.127 µM).
